Results on 13 compounds are retold here after ChEMBL document CHEMBL4038310, “Scaffold Hopping and Optimization of Maleimide Based Porcupine Inhibitors” (J Med Chem, 2017).

Series [1] in a line: Thermodynamic solubility of compound at pH 4. To be noted: buffer, read-out: Therm_solubility. The class given is physicochemical.
Series [2] in a line: Cmax in CD1 mouse at 5 mg/kg administered as single dose via oral gavage after 24 hrs by LC/MS analysis. In kind it is ADME, organism-based. On the set-up: dose 5 mg/kg, route oral. The settings on record: in vivo. In short, it runs like this:
(§1)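 Female CD-1 mice, 6-8 weeks, 26 ± 3 g; single oral gavage dose of 5 mg/kg; three mice per time point. Sampling by cardiac puncture after CO2 euthanasia at pre-dose and from 5 or 10 min up to 24 h into K3EDTA. Plasma was extracted with acetonitrile/formic acid, carbamazepine internal standard, and analysed by LC-MS/MS (ESI+, MRM). Parameters were derived non-compartmentally.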

The nature of series [3]: Thermodynamic solubility of compound at pH 7.4. In kind it is physicochemical. The settings on record: buffer, read-out: Therm_solubility.
Series [4] can be described thus: Tmax in CD1 mouse at 5 mg/kg administered as single dose via oral gavage after 24 hrs by LC/MS analysis. The class given is ADME, organism-based. To be noted: in vivo. In short, it runs like this: as §1
The nature of series [5]: Bioavailability in Sprague-Dawley rat plasma at 2 mg/kg, iv. In kind it is ADME, organism-based. In short, it runs like this: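 Male Sprague Dawley rats were given a 2 mg/kg intravenous dose and compared with a 10 mg/kg oral dose. Absolute F = (AUC0-inf po/AUC0-inf iv) × (dose iv/dose po) × 100.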
A further series concerns Mus musculus. The experiment in a line: Bioavailability in CD1 mouse at 1 mg/kg, iv administered as single dose after 24 hrs by LC/MS analysis. The settings on record: in vivo. The class given is ADME, organism-based. In short, it runs like this:
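Female CD-1 mice received a single 1 mg/kg tail-vein dose, with three mice per time point and plasma sampled up to 24 h. Quantitation was by LC-MS/MS against standards in blank mouse plasma. Absolute oral F = (AUC0-inf po/AUC0-inf iv) × (dose iv/dose po) × 100, using the 5 mg/kg oral gavage arm.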

Series [6] is described as follows: Cmax in Sprague-Dawley rat at 10 mg/kg, po. The class given is ADME, organism-based. Also noted: dose 10 mg/kg, route oral. The settings on record: in vivo. In short, it runs like this:
(§2)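 Male Sprague Dawley rats received a single oral dose of 10 mg/kg. A plasma concentration-time profile was obtained, and PK parameters were calculated by the non-compartmental method.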

Series [7] in a line: AUC in Sprague-Dawley rat at 10 mg/kg, po. In kind it is ADME, organism-based. To be noted: in vivo. In short, it runs like this: as §2

Converted amounts (≈) assume the structure as drawn. Some results are limits rather than exact numbers.

As to `Cc1ccc(-c2ccc(NC(=O)CN3CCCC4=C3C(=O)N(C3CC3)C4=O)nn2)cn1`, the figures for the solubility thermodynamic in series [1] and in series [3] were greater than 0.041 mg/mL and 0.0111 mg/mL (≈ 26.5 µM), respectively. Further, in series [2], the concentration peaked (Cmax) at 1.19 µg/mL. For the same compound, the Tmax (commonly the time from dosing to the highest level) in series [4] is 30 min.
Consider `O=C(CN1CCCC2=C1C(=O)N(C1CC1)C2=O)Nc1ccc(-c2cccnc2)nn1`, for which the bioavailability (as a rule, the share of a dose that reaches the circulation, judged against a reference dose that is usually intravenous) in series [5] was found to be 81%. The same compound had a F in the series on Mus musculus of 100%. Moreover, the solubility thermodynamic in series [1] was determined as 0.141 mg/mL (≈ 349 µM); in series [3] it was 0.06 mg/mL (≈ 148 µM). The Cmax (as a rule, the peak of the concentration-time curve) in series [6] came to 17.3 µg/mL; in series [2], 4.03 µg/mL. Further, the AUC (as a rule, the area under the concentration-time curve, a measure of exposure) in series [7] is 81.2 µg·h/mL. Moreover, the Tmax in series [4] was 30 min.
For the compound `Cc1ccc(-c2ccc(NC(=O)CN3CCCC4=C3C(=O)N(C)C4=O)nn2)cn1`, the figures for the solubility thermodynamic in series [1] and in series [3] were greater than 0.194 mg/mL and 0.0355 mg/mL (≈ 90.5 µM), respectively. In series [2], this compound yielded a Cmax of 1.05 µg/mL. Also, the Tmax in series [4] stood at 10.2 min.
On to `CN1C(=O)C2=C(C1=O)N(CC(=O)Nc1ccc(-c3cccnc3)nn1)CCC2`, for which the solubility thermodynamic in series [1] is 0.0139 mg/mL (≈ 36.7 µM); in series [3] it was 0.0095 mg/mL (≈ 25.1 µM). The same compound returned a Cmax in series [2] of 0.759 µg/mL. For the same compound, the Tmax in series [4] amounted to 120 min.
In the case of `CN1C(=O)C2=C(C1=O)N(CC(=O)Nc1ccc(-c3nccs3)cc1)CCC2`, the solubility thermodynamic was 0.0011 mg/mL (≈ 2.88 µM) in series [1] and 0.00126 to 0.0013 mg/mL (≈ 3.29 to 3.4 µM) in series [3].
Consider `O=C(CN1CCCC2=C1C(=O)N(C1CC1)C2=O)Nc1ccc(-c2cncc(F)c2)nn1`, for which the solubility thermodynamic came to 0.0138 mg/mL (≈ 32.7 µM) in series [1] and 0.0149 mg/mL (≈ 35.3 µM) in series [3]. For the same compound, the Cmax in series [2] was found to be 3.29 µg/mL. The Tmax in series [4] is 30 min.
Turning to `CN1C(=O)C2=C(C1=O)N(CC(=O)Nc1ccc(-c3cncc(F)c3)nn1)CCC2`, the solubility thermodynamic came out at 0.082 mg/mL (≈ 207 µM) in series [1] and 0.041 mg/mL (≈ 103 µM) in series [3]. The compound further registered a Cmax in series [2] of 0.845 µg/mL. The Tmax in series [4] amounted to 120 min.
Consider `CN1C(=O)C2=C(C1=O)N(CC(=O)Nc1ccc(-c3cccnc3)nc1)CCC2`, for which the solubility thermodynamic in series [3] is 0.013 mg/mL (≈ 34.6 µM).
With `CN1C(=O)c2cccc(CC(=O)Nc3ccc(-c4nccs4)cc3)c2C1=O`, the solubility thermodynamic in series [3] was 0.00042 mg/mL (≈ 1.11 µM).
Take `CN1C(=O)C2=C(C1=O)N(CC(=O)Nc1ccc(-c3ccccc3)cn1)CCC2`: the solubility thermodynamic in series [3] turned out to be 0.00024 mg/mL (≈ 0.638 µM).
Turning to `CN1C(=O)C2=C(C1=O)N(CC(=O)Nc1ccc(-c3ccccc3)nc1)CCC2`, the solubility thermodynamic in series [3] was determined as 0.00075 mg/mL (≈ 1.99 µM).
Still for that read-out and setting: to `CN1C(=O)C2=C(C1=O)N(CC(=O)Nc1ccc(-c3ccccc3)cc1)CCC2` belongs 0.0021 mg/mL (≈ 5.59 µM); to `CN1C(=O)C2=C(C1=O)N(CC(=O)Nc1ccc(-c3ccccc3)nn1)CCC2`, 0.00334 mg/mL (≈ 8.85 µM).
